Results reported in ChEMBL document CHEMBL1124524, “Organic phosphorus compounds. 2. Synthesis and coronary vasodilator activity of (benzothiazolylbenzyl) phosphonate derivatives” (1989).

Test system: Cavia porcellus
Test: Maximum increase in the coronary flow of isolated guinea pig heart when a dose of 10 ug/heart is administered
Format: functional
Outline: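 Langendorff-perfused isolated guinea pig heart, with Krebs-Henseleit fluid gassed with 95% O2/5% CO2, at 34 ± 1 °C and 60 cm H2O perfusion pressure. Compound was dissolved in propylene glycol at 100 μg/mL and infused at 0.1 mL/min. Coronary flow was read by electromagnetic flowmeter before and after infusion and expressed as percentage gain; mean ± SE of five experiments.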

SMILES | Max increase in coronary flow [%]
CCOP(=O)(OCC)OCc1ccc(-c2nc3ccccc3s2)cc1 | 47.7
CCOP(=O)(Cc1ccc(-c2nc(-c3ccccc3)c(-c3ccccc3)s2)cc1)OCC | 23
CCOP(=O)(OCC)c1ccc(-c2nc3ccccc3s2)cc1 | 27.2
CCOP(=O)(Cc1ccc(-c2nc3ccccc3[nH]2)nc1)OCC | 27.1
CCOP(=O)(CCc1ccc(-c2nc3ccccc3s2)cc1)OCC | 40.7
CCOP(=O)(/C=C/c1ccc(-c2nc3ccccc3s2)cc1)OCC | 49.5
CCOP(=O)(CCOc1ccc(-c2nc3ccccc3s2)cc1)OCC | 27.2
CCOP(=O)(Cc1ccc(-c2nc3ccccc3s2)s1)OCC | 51.1
CCOP(=O)(Cc1ccc(-c2nc3ccccc3s2)nc1)OCC | 94
CCOP(=O)(Cc1cccnc1)OCC | 21.4
CCOP(=O)(Cc1ccc(-c2nc(-c3ccccc3)cs2)cc1)OCC | 60.3
CCOP(=O)(Cc1ccc(-c2nc3ccccc3o2)nc1)OCC | 38.7
CCOP(=O)(Cc1ccc(-c2nccs2)nc1)OCC | 23.2
CCOP(=O)(Cc1ccc(-c2nc3ccccc3s2)cc1)OCC [FOSTEDIL] | 79.9
